Experimental data: paper PMC9217999 (Targeted Oncology, 2022)
Entries after “also recorded” stand apart in the source; their conditions may differ.

Experiment: Safety and tolerability in iMATRIX-cobi Phase I/II study
Type: in vivo, human
Summary of the method: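 Patients aged 6 months to <30 years with relapsed/refractory solid tumors with MAPK pathway involvement. Oral test compound (20-mg tablet or suspension, with/without food) on Days 1–21 of 28-day cycles. Cumulative weekly weight-based dose rounded to 20 mg, capped at 60 mg/day. Rolling 6 escalation in cohorts of 3–6. Eye exams including OCT at baseline, cycle 1 Days 8/15, and each later cycle Day 1. All dosed patients evaluated.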

[1] = Dose escalation suspension (n = 26)
[2] = Dose escalation tablet (n = 18)

## O=C(c1ccc(F)c(F)c1Nc1ccc(I)cc1F)N1CC(O)([C@@H]2CCCCN2)C1 [cobimetinib]
0.6 mg/kg suspension
  DLTs (events): grade 1 chorioretinopathy
1.0 mg/kg tablet
  DLTs (events): grade 3 headache; also recorded: grade 2 retinal detachment
1.33 mg/kg suspension
  DLTs (events): grade 4 chorioretinopathy; also recorded: grade 1 serous retinal detachment
[1]
  Any treatment-related AE, G1: 6 (23) n (%)
  Any treatment-related AE, G2: 12 (46) n (%)
  Any treatment-related AE, G3: 4 (15) n (%)
  Any treatment-related AE, G4: 1 (4) n (%)
  Treatment-related AE: ALT increased, G1: 1 (4) n (%)
  Treatment-related AE: ALT increased, G2: 0 n (%)
  Treatment-related AE: ALT increased, G3: 1 (4) n (%)
  Treatment-related AE: ALT increased, G4: 0 n (%)
  Treatment-related AE: AST increased, G1: 1 (4) n (%)
  Treatment-related AE: AST increased, G2: 0 n (%)
  Treatment-related AE: AST increased, G3: 1 (4) n (%)
  Treatment-related AE: AST increased, G4: 0 n (%)
  Treatment-related AE: Abdominal pain, G1: 2 (8) n (%)
  Treatment-related AE: Abdominal pain, G2: 2 (8) n (%)
  Treatment-related AE: Abdominal pain, G3: 0 n (%)
  Treatment-related AE: Abdominal pain, G4: 0 n (%)
  Treatment-related AE: Anemia, G1: 1 (4) n (%)
  Treatment-related AE: Anemia, G2: 0 n (%)
  Treatment-related AE: Anemia, G3: 0 n (%)
  Treatment-related AE: Anemia, G4: 0 n (%)
  Treatment-related AE: Asthenia, G1: 0 n (%)
  Treatment-related AE: Asthenia, G2: 0 n (%)
  Treatment-related AE: Asthenia, G3: 0 n (%)
  Treatment-related AE: Asthenia, G4: 0 n (%)
  Treatment-related AE: Blood CPK increased, G1: 2 (8) n (%)
  Treatment-related AE: Blood CPK increased, G2: 1 (4) n (%)
  Treatment-related AE: Blood CPK increased, G3: 1 (4) n (%)
  Treatment-related AE: Blood CPK increased, G4: 0 n (%)
  Treatment-related AE: Chorioretinopathy, G1: 1 (4) n (%)
  Treatment-related AE: Chorioretinopathy, G2: 0 n (%)
  Treatment-related AE: Chorioretinopathy, G3: 0 n (%)
  Treatment-related AE: Chorioretinopathy, G4: 1 (4) n (%)
  Treatment-related AE: Constipation, G1: 1 (4) n (%)
  Treatment-related AE: Constipation, G2: 0 n (%)
  Treatment-related AE: Constipation, G3: 0 n (%)
  Treatment-related AE: Constipation, G4: 0 n (%)
  Treatment-related AE: Decreased appetite, G1: 2 (8) n (%)
  Treatment-related AE: Decreased appetite, G2: 0 n (%)
  Treatment-related AE: Decreased appetite, G3: 0 n (%)
  Treatment-related AE: Decreased appetite, G4: 0 n (%)
  Treatment-related AE: Dermatitis acneiform, G1: 4 (15) n (%)
  Treatment-related AE: Dermatitis acneiform, G2: 1 (4) n (%)
  Treatment-related AE: Dermatitis acneiform, G3: 1 (4) n (%)
  Treatment-related AE: Dermatitis acneiform, G4: 0 n (%)
  Treatment-related AE: Diarrhea, G1: 2 (8) n (%)
  Treatment-related AE: Diarrhea, G2: 7 (27) n (%)
  Treatment-related AE: Diarrhea, G3: 0 n (%)
  Treatment-related AE: Diarrhea, G4: 0 n (%)
  Treatment-related AE: Dry skin, G1: 4 (15) n (%)
  Treatment-related AE: Dry skin, G2: 0 n (%)
  Treatment-related AE: Dry skin, G3: 1 (4) n (%)
  Treatment-related AE: Dry skin, G4: 0 n (%)
  Treatment-related AE: Encephalopathy, G1: 0 n (%)
  Treatment-related AE: Encephalopathy, G2: 0 n (%)
  Treatment-related AE: Encephalopathy, G3: 0 n (%)
  Treatment-related AE: Encephalopathy, G4: 0 n (%)
  Treatment-related AE: Erythema, G1: 2 (8) n (%)
  Treatment-related AE: Erythema, G2: 0 n (%)
  Treatment-related AE: Erythema, G3: 0 n (%)
  Treatment-related AE: Erythema, G4: 0 n (%)
  Treatment-related AE: Fatigue, G1: 6 (23) n (%)
  Treatment-related AE: Fatigue, G2: 0 n (%)
  Treatment-related AE: Fatigue, G3: 0 n (%)
  Treatment-related AE: Fatigue, G4: 0 n (%)
  Treatment-related AE: Headache, G1: 3 (12) n (%)
  Treatment-related AE: Headache, G2: 2 (8) n (%)
  Treatment-related AE: Headache, G3: 0 n (%)
  Treatment-related AE: Headache, G4: 0 n (%)
  Treatment-related AE: Nausea, G1: 4 (15) n (%)
  Treatment-related AE: Nausea, G2: 0 n (%)
  Treatment-related AE: Nausea, G3: 0 n (%)
  Treatment-related AE: Nausea, G4: 0 n (%)
  Treatment-related AE: Paronychia, G1: 2 (8) n (%)
  Treatment-related AE: Paronychia, G2: 1 (4) n (%)
  Treatment-related AE: Paronychia, G3: 1 (4) n (%)
  Treatment-related AE: Paronychia, G4: 0 n (%)
  Treatment-related AE: Rash, G1: 2 (8) n (%)
  Treatment-related AE: Rash, G2: 0 n (%)
  Treatment-related AE: Rash, G3: 0 n (%)
  Treatment-related AE: Rash, G4: 0 n (%)
  Treatment-related AE: Transaminases increased, G1: 0 n (%)
  Treatment-related AE: Transaminases increased, G2: 0 n (%)
  Treatment-related AE: Transaminases increased, G3: 1 (4) n (%)
  Treatment-related AE: Transaminases increased, G4: 0 n (%)
  Treatment-related AE: Vomiting, G1: 2 (8) n (%)
  Treatment-related AE: Vomiting, G2: 0 n (%)
  Treatment-related AE: Vomiting, G3: 0 n (%)
  Treatment-related AE: Vomiting, G4: 0 n (%)
  Treatment-related AE: Weight increased, G1: 0 n (%)
  Treatment-related AE: Weight increased, G2: 0 n (%)
  Treatment-related AE: Weight increased, G3: 0 n (%)
  Treatment-related AE: Weight increased, G4: 0 n (%)
[2]
  Any treatment-related AE, G1: 7 (39) n (%)
  Any treatment-related AE, G2: 5 (28) n (%)
  Any treatment-related AE, G3: 4 (22) n (%)
  Any treatment-related AE, G4: 0 n (%)
  Treatment-related AE: ALT increased, G1: 1 (6) n (%)
  Treatment-related AE: ALT increased, G2: 0 n (%)
  Treatment-related AE: ALT increased, G3: 0 n (%)
  Treatment-related AE: ALT increased, G4: 0 n (%)
  Treatment-related AE: AST increased, G1: 1 (6) n (%)
  Treatment-related AE: AST increased, G2: 0 n (%)
  Treatment-related AE: AST increased, G3: 0 n (%)
  Treatment-related AE: AST increased, G4: 0 n (%)
  Treatment-related AE: Abdominal pain, G1: 4 (22) n (%)
  Treatment-related AE: Abdominal pain, G2: 0 n (%)
  Treatment-related AE: Abdominal pain, G3: 0 n (%)
  Treatment-related AE: Abdominal pain, G4: 0 n (%)
  Treatment-related AE: Anemia, G1: 1 (6) n (%)
  Treatment-related AE: Anemia, G2: 0 n (%)
  Treatment-related AE: Anemia, G3: 0 n (%)
  Treatment-related AE: Anemia, G4: 0 n (%)
  Treatment-related AE: Asthenia, G1: 0 n (%)
  Treatment-related AE: Asthenia, G2: 0 n (%)
  Treatment-related AE: Asthenia, G3: 0 n (%)
  Treatment-related AE: Asthenia, G4: 0 n (%)
  Treatment-related AE: Blood CPK increased, G1: 0 n (%)
  Treatment-related AE: Blood CPK increased, G2: 1 (6) n (%)
  Treatment-related AE: Blood CPK increased, G3: 0 n (%)
  Treatment-related AE: Blood CPK increased, G4: 0 n (%)
  Treatment-related AE: Chorioretinopathy, G1: 0 n (%)
  Treatment-related AE: Chorioretinopathy, G2: 0 n (%)
  Treatment-related AE: Chorioretinopathy, G3: 0 n (%)
  Treatment-related AE: Chorioretinopathy, G4: 0 n (%)
  Treatment-related AE: Constipation, G1: 3 (17) n (%)
  Treatment-related AE: Constipation, G2: 0 n (%)
  Treatment-related AE: Constipation, G3: 0 n (%)
  Treatment-related AE: Constipation, G4: 0 n (%)
  Treatment-related AE: Decreased appetite, G1: 2 (11) n (%)
  Treatment-related AE: Decreased appetite, G2: 0 n (%)
  Treatment-related AE: Decreased appetite, G3: 1 (6) n (%)
  Treatment-related AE: Decreased appetite, G4: 0 n (%)
  Treatment-related AE: Dermatitis acneiform, G1: 0 n (%)
  Treatment-related AE: Dermatitis acneiform, G2: 0 n (%)
  Treatment-related AE: Dermatitis acneiform, G3: 0 n (%)
  Treatment-related AE: Dermatitis acneiform, G4: 0 n (%)
  Treatment-related AE: Diarrhea, G1: 8 (44) n (%)
  Treatment-related AE: Diarrhea, G2: 1 (6) n (%)
  Treatment-related AE: Diarrhea, G3: 0 n (%)
  Treatment-related AE: Diarrhea, G4: 0 n (%)
  Treatment-related AE: Dry skin, G1: 2 (11) n (%)
  Treatment-related AE: Dry skin, G2: 2 (11) n (%)
  Treatment-related AE: Dry skin, G3: 0 n (%)
  Treatment-related AE: Dry skin, G4: 0 n (%)
  Treatment-related AE: Encephalopathy, G1: 0 n (%)
  Treatment-related AE: Encephalopathy, G2: 0 n (%)
